# Experimental data: publication PMC9482816 (Journal of medicinal chemistry, 2022)
# “Also recorded” adds a separate entry of the source.
# How the values were obtained:
# [1] = test system: H3K9me2 level in K562 cells; assay: Western blot analysis for H3K9me2 in K562 cells; format: cell-based; details: treated for 48 h
# [2] = test system: H3K9me2 level in MDA-MB-231 cells; assay: Western blot analysis for H3K9me2 in MDA-MB-231 cells; format: cell-based; details: 0.2, 1, or 5 μM for 24, 48, or 72 h
# [3] = target: T1, G9a (Homo sapiens, UniProt Q96KQ7); assay: Mass spectrometry based analysis of G9a-inhibitor adduct formation; format: binding; details: for covalent modification of G9a (MS-based analysis, in words): after 1 h of incubation
# T1 sequence (Q96KQ7 913-1193): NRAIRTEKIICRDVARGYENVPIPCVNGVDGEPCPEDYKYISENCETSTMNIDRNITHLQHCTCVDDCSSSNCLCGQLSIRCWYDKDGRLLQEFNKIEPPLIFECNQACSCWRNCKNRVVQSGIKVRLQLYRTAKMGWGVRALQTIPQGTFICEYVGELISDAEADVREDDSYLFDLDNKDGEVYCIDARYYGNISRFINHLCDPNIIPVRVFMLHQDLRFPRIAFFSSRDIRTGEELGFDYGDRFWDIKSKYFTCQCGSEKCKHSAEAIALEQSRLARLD
# Method in brief: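 Purified human G9a catalytic domain (residues 913–1193), 5 μM in 50 mM Tris-HCl pH 7.5, 150 mM NaCl, incubated 1 h at room temperature with 50 μM test compound or DMSO. Intact protein analysed by electrospray LC/TOF mass spectrometry. Protein–inhibitor adduct quantified from the mass shift over unmodified G9a (34 314 Da).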
# [4] = target: T2, GLP (Homo sapiens, UniProt Q9H9B1); assay: Radioactivity-based scintillation proximity biochemical assay, GLP; details: preincubation 5, 15, 45 min
# T2 sequence (Q9H9B1 1-1298): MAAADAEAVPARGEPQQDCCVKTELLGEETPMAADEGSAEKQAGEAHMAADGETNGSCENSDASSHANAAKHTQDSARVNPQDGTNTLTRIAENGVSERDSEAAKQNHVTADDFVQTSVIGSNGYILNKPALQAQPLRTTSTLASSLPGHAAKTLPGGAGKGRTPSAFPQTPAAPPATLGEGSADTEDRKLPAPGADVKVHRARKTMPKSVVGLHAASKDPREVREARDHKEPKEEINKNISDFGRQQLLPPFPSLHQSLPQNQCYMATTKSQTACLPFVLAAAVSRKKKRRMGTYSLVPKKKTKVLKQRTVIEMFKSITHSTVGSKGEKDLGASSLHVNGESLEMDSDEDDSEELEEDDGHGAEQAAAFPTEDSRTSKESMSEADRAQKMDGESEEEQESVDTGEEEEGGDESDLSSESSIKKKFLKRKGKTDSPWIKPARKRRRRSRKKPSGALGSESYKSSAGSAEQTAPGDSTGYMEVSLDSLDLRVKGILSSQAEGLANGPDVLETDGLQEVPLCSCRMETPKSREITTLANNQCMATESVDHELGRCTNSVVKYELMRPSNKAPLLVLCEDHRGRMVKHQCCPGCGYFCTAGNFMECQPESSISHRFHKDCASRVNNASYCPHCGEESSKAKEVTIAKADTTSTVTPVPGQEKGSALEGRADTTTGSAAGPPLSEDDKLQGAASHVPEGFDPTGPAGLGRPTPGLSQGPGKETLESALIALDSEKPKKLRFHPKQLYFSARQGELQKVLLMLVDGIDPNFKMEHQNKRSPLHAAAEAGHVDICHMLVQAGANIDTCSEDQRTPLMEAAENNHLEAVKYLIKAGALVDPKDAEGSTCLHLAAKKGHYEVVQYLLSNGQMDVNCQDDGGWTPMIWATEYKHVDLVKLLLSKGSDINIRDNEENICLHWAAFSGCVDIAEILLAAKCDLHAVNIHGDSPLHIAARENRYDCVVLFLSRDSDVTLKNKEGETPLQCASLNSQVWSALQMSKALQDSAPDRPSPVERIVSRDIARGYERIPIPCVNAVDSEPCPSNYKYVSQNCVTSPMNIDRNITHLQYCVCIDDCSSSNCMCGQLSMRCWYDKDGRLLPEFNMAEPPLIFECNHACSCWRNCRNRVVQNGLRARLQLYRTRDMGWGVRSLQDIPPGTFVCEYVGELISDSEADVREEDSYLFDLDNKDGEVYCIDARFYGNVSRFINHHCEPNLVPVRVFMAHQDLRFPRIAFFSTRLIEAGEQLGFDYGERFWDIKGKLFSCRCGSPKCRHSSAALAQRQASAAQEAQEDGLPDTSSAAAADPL
# Method in brief: (§1)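 Tritiated methyl transfer from SAM to H3 peptide, read by scintillation proximity. Enzymes are recombinant human catalytic domains: G9a (913–1193) and GLP (982–1266), each at 5 nM. Substrate is H3 peptide at 0.05 μM and SAM cofactor at 1 μM. Test compound is preincubated with enzyme for 5, 15 or 45 min. Run by a contract lab in four replicates.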
# [5] = test system: 21 other methyltransferases (PKMTs and PRMTs); assay: Selectivity assays against other methyltransferases; format: biochemical; details: compound at 1 μM; any of the 21 enzymes
# Method in brief: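 Radioactivity-based scintillation proximity format that follows transfer of the 3H-labelled methyl group from SAM to substrate. Test compound at 1 μM, run in duplicate against each methyltransferase. Inhibition expressed as percentage of control enzyme activity.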
# [6] = target: T3, G9a (Homo sapiens, UniProt Q96KQ7); assay: Radioactivity-based scintillation proximity biochemical assay, G9a; details: preincubation 5, 15, 45 min
# T3 sequence (Q96KQ7 1-1210): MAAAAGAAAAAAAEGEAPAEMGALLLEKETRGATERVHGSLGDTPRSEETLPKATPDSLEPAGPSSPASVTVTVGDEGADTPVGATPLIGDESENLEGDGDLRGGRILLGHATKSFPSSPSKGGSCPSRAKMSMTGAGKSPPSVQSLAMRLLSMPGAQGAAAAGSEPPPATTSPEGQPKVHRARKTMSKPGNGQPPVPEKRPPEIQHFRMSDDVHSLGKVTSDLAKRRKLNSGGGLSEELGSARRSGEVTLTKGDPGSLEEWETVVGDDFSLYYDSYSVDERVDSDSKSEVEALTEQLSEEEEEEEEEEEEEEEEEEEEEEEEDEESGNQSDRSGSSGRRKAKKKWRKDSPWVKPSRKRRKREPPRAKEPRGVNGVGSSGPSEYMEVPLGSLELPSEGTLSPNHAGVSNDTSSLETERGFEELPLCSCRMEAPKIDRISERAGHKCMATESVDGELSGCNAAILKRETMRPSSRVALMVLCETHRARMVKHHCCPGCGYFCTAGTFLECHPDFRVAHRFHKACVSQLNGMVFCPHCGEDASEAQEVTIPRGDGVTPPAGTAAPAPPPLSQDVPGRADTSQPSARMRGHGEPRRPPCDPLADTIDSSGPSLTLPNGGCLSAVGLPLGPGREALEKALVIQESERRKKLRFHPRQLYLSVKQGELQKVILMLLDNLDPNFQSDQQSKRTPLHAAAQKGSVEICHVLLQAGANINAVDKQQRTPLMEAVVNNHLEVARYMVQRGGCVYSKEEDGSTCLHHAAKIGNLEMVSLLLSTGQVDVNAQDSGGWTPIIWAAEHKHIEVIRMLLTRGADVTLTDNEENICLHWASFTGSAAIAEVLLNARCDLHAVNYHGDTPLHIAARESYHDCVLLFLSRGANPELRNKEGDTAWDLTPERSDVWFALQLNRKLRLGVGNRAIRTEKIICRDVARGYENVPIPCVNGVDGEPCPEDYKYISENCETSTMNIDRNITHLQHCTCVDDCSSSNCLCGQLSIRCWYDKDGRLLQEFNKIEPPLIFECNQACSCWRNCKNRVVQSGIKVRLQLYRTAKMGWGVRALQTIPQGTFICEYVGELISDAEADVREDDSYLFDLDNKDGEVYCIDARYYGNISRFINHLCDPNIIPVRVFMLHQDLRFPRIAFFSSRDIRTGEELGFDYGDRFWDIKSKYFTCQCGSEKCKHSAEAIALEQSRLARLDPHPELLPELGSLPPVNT
# Method in brief: as §1
# [7] = test system: MDA-MB-231 cells; assay: Cytotoxicity assay; format: cell-based; details: 3 days, CCK-8 (Figure S2)
# Method in brief: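 MDA-MB-231 cells are seeded at 1 × 10^4 cells per well and exposed to test compound at various concentrations for 3 days. Viability is read with CCK-8 following the kit protocol. Values are plotted from triplicate experiments.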
# [8] = target: T4, GLP (Homo sapiens, UniProt Q9H9B1); assay: Isothermal titration calorimetry; format: binding; details: ITC
# T4 sequence (Q9H9B1 982-1266): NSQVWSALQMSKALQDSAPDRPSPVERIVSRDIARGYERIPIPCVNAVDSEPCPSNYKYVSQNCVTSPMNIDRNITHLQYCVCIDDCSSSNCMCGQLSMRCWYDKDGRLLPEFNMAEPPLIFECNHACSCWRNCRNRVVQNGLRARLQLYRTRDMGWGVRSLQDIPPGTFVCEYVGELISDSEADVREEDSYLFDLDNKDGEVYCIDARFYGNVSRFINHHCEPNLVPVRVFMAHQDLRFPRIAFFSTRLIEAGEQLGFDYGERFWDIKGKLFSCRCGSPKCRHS
SMILES,reduction of H3K9me2 level in K562 cells [1],reduction of H3K9me2 level in MDA-MB-231 cells [2],"covalent modification of G9a (MS-based analysis, in words) [3]",inhibitory activity against GLP with preincubation time [4],inhibition effect against 21 PKMTs and PRMTs [5],inhibition of G9a compared to GLP [6],inhibitory activity against G9a with preincubation time [6],"rate of G9a adduct formation compared to GLP adduct ([3]; mass spectrometry, 0-120 min, 5 μM G9a or GLP, 50 μM compound)",inhibition of cell growth in MDA-MB-231 cells [7],fold improved binding affinity to GLP compared to UNC0642 [8]
"C=CC(=O)Nc1nc(NC2CCN(C(C)C)CC2)c2cc(OC)c(OCCCN3CCCC3)cc2n1 [Compound 1, N-(4-((1-Isopropylpiperidin-4-yl)amino)-6-methoxy-7-(3-(pyrrolidin-1-yl)propoxy)-quinazolin-2-yl)acrylamide]",reduced the H3K9me2 level in K562 cells,slightly lower potency than UNC0642 and compound 9,,,,,,,,
"C=CC(=O)N(C)c1nc(NC2CCN(C(C)C)CC2)c2cc(OC)c(OCCCN3CCCC3)cc2n1 [Compound 6, N-(4-((1-Isopropylpiperidin-4-yl)amino)-6-methoxy-7-(3-(pyrrolidin-1-yl)propoxy)-quinazolin-2-yl)-N-methylacrylamide]",,,completely lost its ability to covalently modify G9a,,,,,,,
"C=CC(=O)Nc1cc(NC2CCN(C(C)C)CC2)c2cc(OC)c(OCCCN3CCCC3)cc2n1 [Compound 8, N-(4-((1-Isopropylpiperidin-4-yl)amino)-6-methoxy-7-(3-(pyrrolidin-1-yl)propoxy)quinolin-2-yl)acrylamide]",reduced the H3K9me2 level in K562 cells; also recorded: much better potency compared to compound 1 and slightly better potency compared to UNC0642,effectively reduced the H3K9me2 mark in a concentration- and time-dependent manner; also recorded: improved potency compared to UNC0642 and compound 9,,improved inhibitory activity against G9a and GLP with increased preincubation time,≤ 50%,more effectively inhibited G9a than GLP at all three time points,improved inhibitory activity against G9a and GLP with increased preincubation time,faster than that of the GLP–compound 8 adduct,more effective than compound 1 and UNC0642 in suppressing the growth of MDA-MB-231 cells,1.3 fold
"CCC(=O)Nc1cc(NC2CCN(C(C)C)CC2)c2cc(OC)c(OCCCN3CCCC3)cc2n1 [Compound 9, N-(4-((1-Isopropylpiperidin-4-yl)amino)-6-methoxy-7-(3-(pyrrolidin-1-yl)propoxy)quinolin-2-yl)propionamide]",,displayed some cellular potency as a reversible inhibitor but was not as potent as compound 8,did not covalently modify G9a,,,,,,,
